Test results taken from ChEMBL document CHEMBL2202957, “Redox potentials, laccase oxidation, and antilarval activities of substituted phenols” (2012).
Activity calls are given as the source filed them. The rule behind the calls is not given here.

Tests used:
Anopheles gambiae [1] = test: Antilarval activity against third-instar larvae of Anopheles gambiae assessed as mortality at 1000 ug/L after 72 hrs; type: functional
How it was run: (§1)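 Third-instar larvae came from a laboratory An. gambiae colony originally from MR4. Groups of 12–15 larvae were held at 25°C in distilled water with larval food. Compound was added from an acetone or water stock to final 50 or 1000 μg/L, with a solvent-only control. Treatments and controls were run four times, and mortality was scored at 72 h.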

Anopheles gambiae [2] = test: Antilarval activity against third-instar larvae of Anopheles gambiae assessed as mortality at 50 ug/L after 72 hrs; type: functional; how it was run: as §1
Trametes versicolor [3] = test system: Trametes versicolor;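 as to Km: kinetic parameters for Trametes versicolor laccase, determined from a spectrophotometric readout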;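 as to kcat/Km: measured with the laccase enzyme of Trametes versicolor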
Trametes versicolor [4] = test system: Trametes versicolor; remark: listed apart in the source;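 as to Km: kinetic parameters for Trametes versicolor laccase, determined from a spectrophotometric readout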;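 as to kcat/Km: measured with the laccase enzyme of Trametes versicolor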
Trametes versicolor [5] = test: Inhibition of Trametes versicolor laccase
Culex pipiens molestus = test: Antilarval activity against third-instar larvae of Culex molestus assessed as mortality at 100 ug/L after 72 hrs; type: functional
Anopheles gambiae [6] = test: Antilarval activity against third-instar larvae of Anopheles gambiae assessed as effect on cuticle development by microscopic analysis relative to control; type: functional

Compound | Activity (Anopheles gambiae [1]) [%] | Activity (Anopheles gambiae [2]) [%] | Km (Trametes versicolor [3]) [µM] | kcat (Trametes versicolor [3]) [s⁻¹] | kcat/Km (Trametes versicolor [4]) [M⁻¹ s⁻¹] | inhibition (Trametes versicolor [5]) | Activity (Culex pipiens molestus) [%] | Activity (Anopheles gambiae [6])
CC(C)(C)c1cc(C(C)(C)CO)cc(C(C)(C)C)c1O | 46.7 | 0 |  |  |  |  |  | 
Oc1ccccc1O |  |  | 600 | 33.5 | 55800 |  |  | 
Cc1ccc(O)c(N)c1 |  |  | 110 | 131 | 1.19e+06 | inactive |  | 
CC(C)(C)c1cc(C(C)(C)CNCc2ccccc2)cc(C(C)(C)C)c1O.O=C(O)C(F)(F)F | 7.7 | 3.71 |  |  |  |  |  | 
Nc1cc(CO)ccc1O |  |  | 80 | 63 | 788000 | inactive |  | 
CC1(C)CCc2cc(C(C)(C)C)cc(C(C)(C)C)c2O1 | 91.7 | 5.77 |  |  |  |  |  | 
CC(C)(C)c1cc(C(C)(C)C(=O)[O-])cc(C(C)(C)C)c1O.[Na+] | 12.3 | 5.5 |  |  |  |  |  | 
COc1c(O)cc(O)c(Br)c1Cl |  |  | 70 | 96 | 1.37e+06 | inactive |  | 
O=Cc1cc(O)c(O)c(Cl)c1 |  |  | 40 | 31.7 | 792000 | inactive |  | 
COc1cc(O)c(Br)c(Cl)c1O |  |  | 70 | 18.3 | 262000 | inactive |  | 
COc1cc(C=O)cc(Cl)c1O |  |  | 2200 | 105 | 47800 | inactive |  | 
CC(C)(Br)C(=O)c1cc(C(C)(C)C)c(O)c(C(C)(C)C)c1 | 60 | 0 |  |  |  |  |  | 
Nc1ccc(C(=O)O)cc1O |  |  | 170 | 42.5 | 250000 | inactive |  | 
CC(C)(C)c1cc(C(C)(C)/C=N/O)cc(C(C)(C)C)c1O | 93.1 | 5.41 |  |  |  |  |  | 
CC(C)(C)c1cc(C(C)(C)C=O)cc(C(C)(C)C)c1O | 65 | 0 |  |  |  |  |  | 
Nc1ccccc1N |  |  | 430 | 17.3 | 40300 |  |  | 
Oc1ccc(O)cc1 [HYDROQUINONE] | 5.38 | 1.25 | 20 | 119 | 594 |  |  | 
COC1=CC(=O)C(N[C@@H](C)C(=O)OCc2ccccc2)=C(Cl)C1=O | 6.66 | 5 |  |  |  |  |  | 
Nc1ccccc1O |  |  | 190 | 37.5 | 197000 |  |  | 
COc1cc(O)c(O)c(Cl)c1Br |  |  | 40 | 89.7 | 2.24e+06 | inactive |  | 
CC(C)(C)c1cc(C(C)(C)c2ccccc2)cc(C(C)(C)C)c1O | 100 | 93.3 |  |  |  |  |  | 
CC(C)=CCc1cc(C(C)(C)C)cc(C(C)(C)C)c1O | 98.3 | 98.1 |  |  |  |  | 60 | Active
Oc1cc(O)c(Br)c(Cl)c1O | 11.4 | 0 | 50 | 145 | 2.89e+06 | inactive |  | 
Nc1cc(C(=O)O)ccc1O |  |  | 70 | 48.8 | 698000 | inactive |  | 
